Experimental data reported in ChEMBL document CHEMBL4028913, “Discovery of Novel Potent VEGFR-2 Inhibitors Exerting Significant Antiproliferative Activity against Cancer Cell Lines” (J Med Chem, 2018).
Calls of active or inactive are those of the source. No cut-off for these calls is given here.

Legend:
[1] = test system: HOP-92; assay: Cytotoxicity against human HOP92 cells after 48 hrs by SRB assay; assay type: functional; settings: HOP-92, 48 h
Procedure, shortened: (§1)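 NCI-60 panel; cells grown in RPMI 1640 with 5% FBS and 2 mM L-glutamine, plated at 5000–40 000 cells/well by doubling time, preincubated 24 h (37 °C, 5% CO2). Drug added at five concentrations, 1-log steps from 10−4 to 10−8 M, for 48 h. Fixed with TCA, stained with 0.4% SRB, absorbance read at 515 nm. Percent growth computed against time-zero and untreated controls; GI50, TGI and LC50 derived.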

[2] = test system: T47D; assay: Cytotoxicity against human T47D cells after 48 hrs by SRB assay; assay type: functional
Procedure, shortened: (§2)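 NCI-60 panel, five doses at 1-log steps from 10−4 to 10−8 M. Cells grown in RPMI 1640 with 5% FBS and 2 mM L-glutamine, seeded at 5000–40 000 cells/well and preincubated 24 h. Tz plates were TCA-fixed at drug addition. Drug exposure 48 h at 37 °C, then TCA fixation, 0.4% SRB stain and absorbance at 515 nm. GI50 taken from percent growth relative to Tz and control.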

[3] = test system: RPMI-8226; assay: Cytotoxicity against human RPMI8226 cells after 48 hrs by SRB assay; assay type: functional; settings: RPMI-8226, 48 h; procedure, shortened: as §1
[4] = molecular target: Fibroblast growth factor receptor 2 (Homo sapiens) (UniProt P21802); assay: Inhibition of human FGFR2 at 0.5 uM relative to control
Chain of Fibroblast growth factor receptor 2 (Homo sapiens) (P21802 22-821 limits assumed): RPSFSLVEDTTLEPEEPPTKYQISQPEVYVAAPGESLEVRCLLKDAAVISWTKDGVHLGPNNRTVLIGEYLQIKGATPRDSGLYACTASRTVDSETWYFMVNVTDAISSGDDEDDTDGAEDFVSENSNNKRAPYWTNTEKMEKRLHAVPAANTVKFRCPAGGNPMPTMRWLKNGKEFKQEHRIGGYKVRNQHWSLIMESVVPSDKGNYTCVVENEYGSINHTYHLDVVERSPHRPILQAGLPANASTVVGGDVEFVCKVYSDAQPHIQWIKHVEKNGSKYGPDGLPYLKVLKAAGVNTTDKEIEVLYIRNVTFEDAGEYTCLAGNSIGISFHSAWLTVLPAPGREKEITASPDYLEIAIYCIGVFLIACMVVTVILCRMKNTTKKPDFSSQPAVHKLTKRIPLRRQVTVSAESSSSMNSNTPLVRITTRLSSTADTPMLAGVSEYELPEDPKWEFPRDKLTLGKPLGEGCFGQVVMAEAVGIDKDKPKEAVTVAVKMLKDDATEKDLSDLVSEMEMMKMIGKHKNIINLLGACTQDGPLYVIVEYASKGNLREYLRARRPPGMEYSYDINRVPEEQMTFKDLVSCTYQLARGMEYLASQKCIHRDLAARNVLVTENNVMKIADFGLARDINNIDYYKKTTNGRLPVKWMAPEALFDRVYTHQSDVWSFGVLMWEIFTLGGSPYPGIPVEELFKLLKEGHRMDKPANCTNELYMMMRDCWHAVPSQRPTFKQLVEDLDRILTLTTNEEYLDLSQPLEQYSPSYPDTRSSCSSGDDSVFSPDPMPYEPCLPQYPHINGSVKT

[5] = test system: NCI-H23; assay: Cytotoxicity against human NCI-H23 cells after 48 hrs by SRB assay; assay type: functional; settings: NCI-H23, 48 h; procedure, shortened: as §1
[6] = Potency index, ratio of sunitinib GI50 to test compound GI50 for human ovarian cancer cells; assay type: functional, Ovarian cancer cell
[7] = molecular target: T1, Vascular endothelial growth factor receptor 2 (Homo sapiens, UniProt P35968)
T1 sequence (P35968 whole entry): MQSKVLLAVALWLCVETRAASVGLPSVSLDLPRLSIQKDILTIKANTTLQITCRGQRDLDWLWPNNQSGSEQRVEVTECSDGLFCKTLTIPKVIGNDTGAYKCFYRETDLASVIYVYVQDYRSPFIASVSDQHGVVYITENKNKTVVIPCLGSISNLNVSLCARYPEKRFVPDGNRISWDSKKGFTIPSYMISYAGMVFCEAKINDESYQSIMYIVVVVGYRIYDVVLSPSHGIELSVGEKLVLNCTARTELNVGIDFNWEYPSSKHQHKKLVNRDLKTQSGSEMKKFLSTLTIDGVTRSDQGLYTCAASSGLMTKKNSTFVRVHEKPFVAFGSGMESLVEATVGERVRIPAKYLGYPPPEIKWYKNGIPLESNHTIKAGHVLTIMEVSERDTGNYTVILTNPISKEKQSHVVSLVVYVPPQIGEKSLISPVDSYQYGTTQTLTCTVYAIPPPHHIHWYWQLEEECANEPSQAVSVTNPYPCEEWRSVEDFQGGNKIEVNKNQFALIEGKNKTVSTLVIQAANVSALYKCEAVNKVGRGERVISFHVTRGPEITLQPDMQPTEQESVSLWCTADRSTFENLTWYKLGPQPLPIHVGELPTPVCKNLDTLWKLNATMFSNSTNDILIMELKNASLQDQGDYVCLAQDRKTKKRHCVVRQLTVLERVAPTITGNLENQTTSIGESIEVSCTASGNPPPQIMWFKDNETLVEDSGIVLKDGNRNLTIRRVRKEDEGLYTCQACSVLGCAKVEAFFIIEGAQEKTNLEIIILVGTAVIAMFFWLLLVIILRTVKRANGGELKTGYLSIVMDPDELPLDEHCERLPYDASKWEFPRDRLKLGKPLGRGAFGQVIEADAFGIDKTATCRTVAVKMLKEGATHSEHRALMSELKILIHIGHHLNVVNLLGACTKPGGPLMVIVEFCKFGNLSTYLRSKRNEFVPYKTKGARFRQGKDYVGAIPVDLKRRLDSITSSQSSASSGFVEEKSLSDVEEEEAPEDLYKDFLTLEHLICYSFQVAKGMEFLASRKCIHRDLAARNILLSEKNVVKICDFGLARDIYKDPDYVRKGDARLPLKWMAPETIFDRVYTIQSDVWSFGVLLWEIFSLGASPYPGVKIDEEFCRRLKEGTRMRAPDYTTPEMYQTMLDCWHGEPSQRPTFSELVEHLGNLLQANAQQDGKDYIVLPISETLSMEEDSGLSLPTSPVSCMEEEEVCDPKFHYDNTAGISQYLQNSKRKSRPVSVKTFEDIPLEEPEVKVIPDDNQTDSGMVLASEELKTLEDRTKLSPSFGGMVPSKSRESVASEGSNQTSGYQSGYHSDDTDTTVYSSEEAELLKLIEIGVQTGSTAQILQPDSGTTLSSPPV

[8] = test system: KM12; assay: Cytotoxicity against human KM12 cells after 48 hrs by SRB assay; assay type: functional; settings: KM12, 48 h; procedure, shortened: as §1
[9] = test system: UACC-62; assay: Cytotoxicity against human UACC62 cells after 48 hrs by SRB assay; assay type: functional; settings: UACC-62, 48 h; procedure, shortened: as §2
[10] = test system: SF-539; assay: Cytotoxicity against human SF539 cells after 48 hrs by SRB assay; assay type: functional; settings: SF-539, 48 h; procedure, shortened: as §1
[11] = test system: SF-268; assay: Cytotoxicity against human SF268 cells after 48 hrs by SRB assay; assay type: functional; settings: SF-268, 48 h; procedure, shortened: as §1
[12] = Potency index, ratio of sunitinib TGI to test compound TGI for human renal cancer cells; assay type: functional, Renal cancer cell
[13] = test system: Melanoma cell; assay: Potency index, ratio of sunitinib GI50 to test compound GI50 for human melanoma cells; assay type: functional
Procedure, shortened: (§3)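 GI50 is the concentration giving 50% reduction in net protein increase relative to control. Potency index is the reference-drug GI50 divided by the test-compound GI50.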

[14] = test system: OVCAR-4; assay: Cytotoxicity against human OVCAR4 cells after 48 hrs by SRB assay; assay type: functional; settings: OVCAR-4, 48 h; procedure, shortened: as §1
[15] = molecular target: T1, Vascular endothelial growth factor receptor 2; settings: at 0.5 µM
[16] = test system: A-431; assay: Growth inhibition of human A431 cells at 10 uM after 72 hrs by CellTiter-Glo assay relative to control; assay type: functional; settings: A-431, 72 h, read-out: GI
Procedure, shortened: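 A431 cells seeded at 2000–4000 cells/well and treated with 10 μM final compound, 0.1% DMSO, for 72 h at 37 °C, 5% CO2. Viability read by CellTiter-Glo. Inhibition ratio = 1 − Vsample/Vvehicle control; triplicate.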

[17] = test system: OVCAR-3; assay: Cytotoxicity against human OVCAR3 cells after 48 hrs by SRB assay; assay type: functional; settings: OVCAR-3, 48 h; procedure, shortened: as §1
[18] = test system: Leukemia cell; assay: Potency index, ratio of sunitinib GI50 to test compound GI50 for human leukemia cells; assay type: functional; procedure, shortened: as §3
[19] = Potency index, ratio of sorafenib GI50 to test compound GI50 for human breast cancer cells; assay type: functional, Breast cancer cell; procedure, shortened: as §3
[20] = test system: OVCAR-8; assay: Cytotoxicity against human OVCAR8 cells after 48 hrs by SRB assay; assay type: functional; settings: OVCAR-8, 48 h; procedure, shortened: as §1
[21] = molecular target: Proto-oncogene tyrosine-protein kinase Src (Homo sapiens) (UniProt P12931); settings: at 0.5 µM
Chain of Proto-oncogene tyrosine-protein kinase Src (Homo sapiens) (P12931 2-536 limits assumed): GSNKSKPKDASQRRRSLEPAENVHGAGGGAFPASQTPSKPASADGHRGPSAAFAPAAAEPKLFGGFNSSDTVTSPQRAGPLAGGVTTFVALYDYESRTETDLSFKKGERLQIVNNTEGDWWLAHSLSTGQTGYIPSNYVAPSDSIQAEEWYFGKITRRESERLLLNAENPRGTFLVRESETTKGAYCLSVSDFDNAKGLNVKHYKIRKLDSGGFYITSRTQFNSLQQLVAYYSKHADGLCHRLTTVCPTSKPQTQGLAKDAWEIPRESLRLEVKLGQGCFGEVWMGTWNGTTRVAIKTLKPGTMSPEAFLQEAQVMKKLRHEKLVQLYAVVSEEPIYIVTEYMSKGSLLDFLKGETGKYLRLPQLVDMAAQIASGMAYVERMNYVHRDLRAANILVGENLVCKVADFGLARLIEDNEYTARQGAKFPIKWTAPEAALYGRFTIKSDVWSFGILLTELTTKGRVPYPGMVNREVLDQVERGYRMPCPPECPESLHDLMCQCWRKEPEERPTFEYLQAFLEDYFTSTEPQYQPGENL

[22] = test system: COLO 205; assay: Cytotoxicity against human COLO205 cells after 48 hrs by SRB assay; assay type: functional; settings: COLO 205, 48 h; procedure, shortened: as §1
[23] = test system: SF-295; assay: Cytotoxicity against human SF295 cells after 48 hrs by SRB assay; assay type: functional; settings: SF-295, 48 h; procedure, shortened: as §1
[24] = test system: HCT-15; assay: Cytotoxicity against human HCT15 cells after 48 hrs by SRB assay; assay type: functional; settings: HCT-15, 48 h; procedure, shortened: as §1
[25] = test system: MDA-MB-435; assay: Growth inhibition of human MDA-MB-435 cells after 72 hrs by CellTiter-Glo assay; assay type: functional, cell-based; settings: MDA-MB-435, 72 h
Procedure, shortened: (§4)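 Cells in exponential phase seeded at 2000–4000 cells/well, then exposed 72 h at 37 °C, 5% CO2 with 0.1% final DMSO. Single-point screen at 10 μM final. […] Read-out was CellTiter-Glo luminescence.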

[26] = test system: HCC 2998; assay: Cytotoxicity against human HCC2998 cells after 48 hrs by SRB assay; assay type: functional; settings: HCC 2998, 48 h; procedure, shortened: as §1
[27] = test system: HUVEC; assay: Growth inhibition of HUVEC at 10 uM after 72 hrs by CellTiter-Glo assay relative to control; assay type: functional; settings: Homo sapiens, read-out: GI; procedure, shortened: as §4
[28] = test system: PC-3; assay: Cytotoxicity against human PC3 cells after 48 hrs by SRB assay; assay type: functional; settings: PC-3, 48 h; procedure, shortened: as §1
[29] = test system: RXF 393; assay: Cytotoxicity against human RXF393 cells after 48 hrs by SRB assay; assay type: functional; settings: RXF 393, 48 h; procedure, shortened: as §1
[30] = test system: 786-0; assay: Cytotoxicity against human 786-0 cells after 48 hrs by SRB assay; assay type: functional; settings: 786-0, 48 h; procedure, shortened: as §1
[31] = read-out: LC50 (the source's name)

## COc1cc2ncnc(Oc3ccc(NC(=O)Nc4ccc(CN5CCOCC5)c(C(F)(F)F)c4)c4ccccc34)c2cc1OC
[1]
  GI50: 0.32 µM
  TGI: 7.76 µM
[1]; [31]
  CC50: 91.2 µM
[2]
  GI50: 0.25 µM
  TGI: 4.27 µM
[2]; [31]
  CC50: > 100 µM
[3]
  GI50: 0.39 µM
  TGI: 2.95 µM
[3]; [31]
  CC50: > 100 µM
[4]
  inhibition: > 96%
[5]
  GI50: 0.62 µM
  TGI: 3.98 µM
[5]; [31]
  CC50: > 100 µM
[6]
  RatioGI50: 5 - 7.7
[7]
  IC50: 0.0334 µM
[8]
  GI50: 0.2 µM
  TGI: 2.51 µM
[8]; [31]
  CC50: > 100 µM
[9]
  GI50: 0.6 µM
  TGI: 3.47 µM
[9]; [31]
  CC50: 18.6 µM
[10]
  GI50: 1.58 µM
  TGI: 19.5 µM
[10]; [31]
  CC50: 52.5 µM
[11]
  GI50: 0.46 µM
  TGI: 15.8 µM
[11]; [31]
  CC50: 79.4 µM
[12]
  Ratio: 3.2
[13]
  RatioGI50: 1.1 - 3.7
[14]
  GI50: 0.12 µM
  TGI: 10.5 µM
[14]; [31]
  CC50: 35.5 µM
[15]
  inhibition: Active
[16]
  inhibition of growth at 10 µM: 57.7%
[17]
  GI50: 1 µM
  TGI: 9.55 µM
[17]; [31]
  CC50: 42.7 µM
[18]
  RatioGI50: 5 - 7.7
[19]
  RatioGI50: 3.9 - 9.5
[20]
  GI50: 0.4 µM
  TGI: 9.55 µM
[20]; [31]
  CC50: > 100 µM
[21]
  inhibition: Active
[22]
  GI50: 0.38 µM
  TGI: 3.39 µM
[22]; [31]
  CC50: > 100 µM
[23]
  GI50: 1.23 µM
  TGI: 6.03 µM
[23]; [31]
  CC50: 30.9 µM
[24]
  GI50: 1 µM
  TGI: 5.13 µM
[24]; [31]
  CC50: 28.2 µM
[25]
  IC50: 2.36 µM
[26]
  GI50: 5.25 µM
  TGI: 20.9 µM
[26]; [31]
  CC50: 75.9 µM
[27]
  inhibition of growth at 10 µM: 97.1%
[28]
  GI50: 1.78 µM
  TGI: 12.6 µM
[28]; [31]
  CC50: > 100 µM
[29]
  GI50: 1.05 µM
  TGI: 7.08 µM
[29]; [31]
  CC50: 29.5 µM
[30]
  GI50: 0.79 µM
  TGI: 5.37 µM
[30]; [31]
  CC50: 26.9 µM
